Data as given in ChEMBL document CHEMBL4689842, “EUbOPEN Chemogenomics Library wave 1” (2021).

System: HEK-293T
Assay: Multiplex assay against HEK293T;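 as to Population Tubulin-Different-Phenotype (%): share of the cells with healthy nuclei that show this phenotype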
Assay type: toxicity, cell-based
Conditions: human
Summary of the method: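 Cells stained live at seeding with Hoechst33342, BioTracker Green Microtubule Cytoskeleton Dye, MitoTracker Red and Annexin V Alexa Fluor 680 were imaged on a CQ1 microscope at 37°C and 5% CO2 after compound addition. Their classification by CellPathfinder machine-learning gating ran from Hoechst high-intensity objects versus normal cells, to healthy, pyknosed or fragmented nuclei among normal cells, to mitotic or apoptotic among pyknosed cells. Tubulin, mitochondrial-mass and membrane-permeability phenotypes are per cents of healthy-nucleus cells.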

[1] = 12 h, 1 µM, compound concentration 1 uM, replicate 1
[2] = 12 h, 1 µM, compound concentration 1 uM, replicate 2
[3] = 12 h, 10 µM, compound concentration 10 uM, replicate 1
[4] = 12 h, 10 µM, compound concentration 10 uM, replicate 2
[5] = 24 h, 1 µM, compound concentration 1 uM, replicate 1
[6] = 24 h, 1 µM, compound concentration 1 uM, replicate 2
[7] = 24 h, 10 µM, compound concentration 10 uM, replicate 1
[8] = 24 h, 10 µM, compound concentration 10 uM, replicate 2
[9] = 48 h, 1 µM, compound concentration 1 uM, replicate 1
[10] = 48 h, 1 µM, compound concentration 1 uM, replicate 2
[11] = 48 h, 10 µM, compound concentration 10 uM, replicate 1
[12] = 48 h, 10 µM, compound concentration 10 uM, replicate 2

What does the source list for `C=CC(=O)Nc1cc(-n2c(=O)ccc3cnc4ccc(-c5ccc(NS(C)(=O)=O)cc5)cc4c32)ccc1C`?
Population Apoptotic (%) [1]: 44%; Population Fragmented Nuclei (%) [1]: 15%; Population Healthy Nuclei (%) [1]: 22%; Population Hoechst High Intensity Objects (%) [1]: 22%; Population Membrane Permeable-Phenotype (%) [1]: 0%; Population Mitochondria Different-Phenotype (%) [1]: 76%; Population Mitotic Cells (%) [1]: 55%; Population Normal (%) [1]: 77%; Population Pyknosed Nuclei (%) [1]: 62%; Population Tubulin-Different-Phenotype (%) [1]: 50%; Total Cell Count [1]: 174; Population Apoptotic (%) [2]: 13%; Population Fragmented Nuclei (%) [2]: 13%; Population Healthy Nuclei (%) [2]: 35%; Population Hoechst High Intensity Objects (%) [2]: 5%; Population Membrane Permeable-Phenotype (%) [2]: 17%; Population Mitochondria Different-Phenotype (%) [2]: 15%; Population Mitotic Cells (%) [2]: 86%; Population Normal (%) [2]: 94%; Population Pyknosed Nuclei (%) [2]: 50%; Population Tubulin-Different-Phenotype (%) [2]: 26%; Total Cell Count [2]: 171; Population Apoptotic (%) [3]: 50%; Population Fragmented Nuclei (%) [3]: 20%; Population Healthy Nuclei (%) [3]: 19%; Population Hoechst High Intensity Objects (%) [3]: 16%; Population Membrane Permeable-Phenotype (%) [3]: 0%; Population Mitochondria Different-Phenotype (%) [3]: 86%; Population Mitotic Cells (%) [3]: 50%; Population Normal (%) [3]: 83%; Population Pyknosed Nuclei (%) [3]: 60%; Population Tubulin-Different-Phenotype (%) [3]: 63%; Total Cell Count [3]: 184; Population Apoptotic (%) [4]: 13%; Population Fragmented Nuclei (%) [4]: 0%; Population Healthy Nuclei (%) [4]: 40%; Population Hoechst High Intensity Objects (%) [4]: 8%; Population Membrane Permeable-Phenotype (%) [4]: 9%; Population Mitochondria Different-Phenotype (%) [4]: 34%; Population Mitotic Cells (%) [4]: 86%; Population Normal (%) [4]: 91%; Population Pyknosed Nuclei (%) [4]: 58%; Population Tubulin-Different-Phenotype (%) [4]: 42%; Total Cell Count [4]: 204; Population Apoptotic (%) [5]: 42%; Population Fragmented Nuclei (%) [5]: 15%; Population Healthy Nuclei (%) [5]: 28%; Population Hoechst High Intensity Objects (%) [5]: 19%; Population Membrane Permeable-Phenotype (%) [5]: 15%; Population Mitochondria Different-Phenotype (%) [5]: 62%; Population Mitotic Cells (%) [5]: 57%; Population Normal (%) [5]: 80%; Population Pyknosed Nuclei (%) [5]: 55%; Population Tubulin-Different-Phenotype (%) [5]: 57%; Total Cell Count [5]: 173; Population Apoptotic (%) [6]: 11%; Population Fragmented Nuclei (%) [6]: 9%; Population Healthy Nuclei (%) [6]: 58%; Population Hoechst High Intensity Objects (%) [6]: 3%; Population Membrane Permeable-Phenotype (%) [6]: 11%; Population Mitochondria Different-Phenotype (%) [6]: 16%; Population Mitotic Cells (%) [6]: 88%; Population Normal (%) [6]: 96%; Population Pyknosed Nuclei (%) [6]: 31%; Population Tubulin-Different-Phenotype (%) [6]: 32%; Total Cell Count [6]: 199; Population Apoptotic (%) [7]: 48%; Population Fragmented Nuclei (%) [7]: 19%; Population Healthy Nuclei (%) [7]: 22%; Population Hoechst High Intensity Objects (%) [7]: 13%; Population Membrane Permeable-Phenotype (%) [7]: 0%; Population Mitochondria Different-Phenotype (%) [7]: 78%; Population Mitotic Cells (%) [7]: 51%; Population Normal (%) [7]: 86%; Population Pyknosed Nuclei (%) [7]: 58%; Population Tubulin-Different-Phenotype (%) [7]: 59%; Total Cell Count [7]: 194; Population Apoptotic (%) [8]: 25%; Population Fragmented Nuclei (%) [8]: 4%; Population Healthy Nuclei (%) [8]: 56%; Population Hoechst High Intensity Objects (%) [8]: 2%; Population Membrane Permeable-Phenotype (%) [8]: 7%; Population Mitochondria Different-Phenotype (%) [8]: 30%; Population Mitotic Cells (%) [8]: 74%; Population Normal (%) [8]: 97%; Population Pyknosed Nuclei (%) [8]: 39%; Population Tubulin-Different-Phenotype (%) [8]: 57%; Total Cell Count [8]: 228; Population Apoptotic (%) [9]: 45%; Population Fragmented Nuclei (%) [9]: 21%; Population Healthy Nuclei (%) [9]: 17%; Population Hoechst High Intensity Objects (%) [9]: 23%; Population Membrane Permeable-Phenotype (%) [9]: 3%; Population Mitochondria Different-Phenotype (%) [9]: 40%; Population Mitotic Cells (%) [9]: 54%; Population Normal (%) [9]: 76%; Population Pyknosed Nuclei (%) [9]: 60%; Population Tubulin-Different-Phenotype (%) [9]: 33%; Total Cell Count [9]: 204; Population Apoptotic (%) [10]: 9%; Population Fragmented Nuclei (%) [10]: 7%; Population Healthy Nuclei (%) [10]: 81%; Population Hoechst High Intensity Objects (%) [10]: 6%; Population Membrane Permeable-Phenotype (%) [10]: 10%; Population Mitochondria Different-Phenotype (%) [10]: 4%; Population Mitotic Cells (%) [10]: 90%; Population Normal (%) [10]: 93%; Population Pyknosed Nuclei (%) [10]: 10%; Population Tubulin-Different-Phenotype (%) [10]: 22%; Total Cell Count [10]: 321; Population Apoptotic (%) [11]: 52%; Population Fragmented Nuclei (%) [11]: 24%; Population Healthy Nuclei (%) [11]: 18%; Population Hoechst High Intensity Objects (%) [11]: 18%; Population Membrane Permeable-Phenotype (%) [11]: 16%; Population Mitochondria Different-Phenotype (%) [11]: 29%; Population Mitotic Cells (%) [11]: 47%; Population Normal (%) [11]: 81%; Population Pyknosed Nuclei (%) [11]: 56%; Population Tubulin-Different-Phenotype (%) [11]: 45%; Total Cell Count [11]: 204; Population Apoptotic (%) [12]: 17%; Population Fragmented Nuclei (%) [12]: 5%; Population Healthy Nuclei (%) [12]: 79%; Population Hoechst High Intensity Objects (%) [12]: 3%; Population Membrane Permeable-Phenotype (%) [12]: 8%; Population Mitochondria Different-Phenotype (%) [12]: 6%; Population Mitotic Cells (%) [12]: 82%; Population Normal (%) [12]: 96%; Population Pyknosed Nuclei (%) [12]: 15%; Population Tubulin-Different-Phenotype (%) [12]: 27%; Total Cell Count [12]: 457
